Assay results taken from article PMC6085501 (EBioMedicine, 2018).

Key:
[1] = molecular target: Glucose regulated protein 78 kDa (GRP78), recombinant protein immobilised for SPR (UniProt P11021); experiment: SPR
[2] = system: human HBT 3477 breast cancer; conditions: 250 μg/mouse, nude mice; cited from earlier work
HUVECs = experiment: Cell Death Detection ELISA; format: cell-based, human; conditions: 100 μM, 24 h
Method in brief: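 HUVECs (passages 5–10) seeded at 1–1.5 × 10^4 cells/well and pre-starved 3 h in 2% FBS medium. Co-treated with 100 μM test peptide plus 15 ng/ml VEGF for 24 h. Apoptosis read as cytoplasmic histone-associated DNA fragments by photometric ELISA at 405 nm. Fold change taken against VEGF-only cells set as 1. Mean ± SEM, at least three independent experiments, ANOVA.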

Cell-surface GRP78 = conditions: ISM protein as ligand of cell-surface GRP78; cited from earlier work

UniProt P11021, sequence (P11021 19-654): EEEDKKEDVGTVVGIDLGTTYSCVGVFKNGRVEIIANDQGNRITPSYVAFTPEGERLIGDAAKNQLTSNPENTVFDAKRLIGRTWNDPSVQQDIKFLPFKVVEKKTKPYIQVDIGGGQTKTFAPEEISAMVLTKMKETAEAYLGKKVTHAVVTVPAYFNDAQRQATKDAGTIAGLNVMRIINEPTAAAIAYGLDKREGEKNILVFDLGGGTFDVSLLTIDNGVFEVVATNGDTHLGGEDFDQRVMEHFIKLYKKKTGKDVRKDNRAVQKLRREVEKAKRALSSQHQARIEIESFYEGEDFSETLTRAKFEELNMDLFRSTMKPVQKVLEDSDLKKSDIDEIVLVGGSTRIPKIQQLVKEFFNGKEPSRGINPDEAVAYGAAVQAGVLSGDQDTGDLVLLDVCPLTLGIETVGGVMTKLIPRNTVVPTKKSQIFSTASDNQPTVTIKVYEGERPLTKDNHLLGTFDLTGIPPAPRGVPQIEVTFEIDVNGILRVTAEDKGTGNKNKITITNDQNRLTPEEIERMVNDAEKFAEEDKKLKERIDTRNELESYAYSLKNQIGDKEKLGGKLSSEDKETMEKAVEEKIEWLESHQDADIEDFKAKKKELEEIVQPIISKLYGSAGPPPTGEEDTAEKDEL

Molecule: BC71, cyclic peptide c[(bA)(k)RKD(2-D-Nal)]
- Kd [1]: 211 µM

Molecule: cilengitide
- suppression of tumor growth as single agent [2]: ineffective

Molecule: cyclo(KRAAF) [GR35]
- proapoptotic activity towards HUVECs (in words) (HUVECs): significantly reduced its proapoptotic activity

Molecule: cyclo(KRKDF) [GR16]
- apoptosis, relative fold change (HUVECs; HUVECs, Cell Death Detection ELISA, Fig. 1a legend): over 1.4

B1: ISM: secreted proapoptotic protein, high-affinity ligand of cell-surface GRP78 (protein, UniProt B1AKI9 30-464, looked up)
Isthmin-1: ADGPDAAAGNASQAQLQNNLNVGSDTTSETSFSLSKEAPREHLDHQAAHQPFPRPRFRQETGHPSLQRDFPRSFLLDLPNFPDLSKADINGQNPNIQVTIEVVDGPDSEADKDQHPENKPSWSVPSPDWRAWWQRSLSLARANSGDQDYKYDSTSDDSNFLNPPRGWDHTAPGHRTFETKDQPEYDSTDGEGDWSLWSVCSVTCGNGNQKRTRSCGYACTATESRTCDRPNCPGIEDTFRTAATEVSLLAGSEEFNATKLFEVDTDSCERWMSCKSEFLKKYMHKVMNDLPSCPCSYPTEVAYSTADIFDRIKRKDFRWKDASGPKEKLEIYKPTARYCIRSMLSLESTTLAAQHCCYGDNMQLITRGKGAGTPNLISTEFSAELHYKVDVLPWIICKGDWSRYNEARPPNNGQKCTESPSDEDYIKQFQEAREY
- Kd (Cell-surface GRP78): 0.0086 µM
